Measured values gathered from unrelated publications.
Each line is one published result; the experiments were not run side by side.
Organism: Staphylococcus aureus
Observed: microbial growth

SMILES	assay	system	setting	MIC
Cc1ccc(C)n1-c1ccc(C(=O)NNC=O)cc1	broth dilution	ATCC11632	18 h	16 µg/mL
C/C=C(\C)c1cc(OC(=O)c2c(C)c(Cl)c(O)c(Cl)c2O)c(C)c(O)c1C(=O)O	broth dilution	6917		> 64 µg/mL
COc1cccc(-c2cc(=O)c3ccccc3o2)c1N		NCTC8325		> 30 µM
O=[N+]([O-])c1cccc(-c2nc3ccccc3[nH]2)c1	broth dilution	ATCC29213 MSSA		64 µg/mL
CC[C@H]1OC(=O)[C@H](C)[C@@H](O[C@H]2C[C@@](C)(OC)[C@@H](O)[C@H](C)O2)[C@H](C)[C@@H](O[C@@H]2O[C@H](C)C[C@H](N(C)C)[C@H]2O)[C@](C)(O)C[C@@H](C)C(=O)[C@H](C)[C@@H](O)[C@]1(C)O		129	clinical isolate	> 100 µM
CCCCCCC#Cc1cncc(-c2nnc(SCc3ccc([N+](=O)[O-])cc3)n2C)c1		MRSA	drug-resistant strain	≥ 20 µg/mL
Cc1c(CN(C)C(=O)/C=C/c2cnc3c(c2)CC(NC(=O)OC(C)(C)C)C(=O)N3)oc2ccccc12 (stereo not drawn)	broth dilution	ATCC29213		0.016 µg/mL
CN[C@H](CC(C)C)C(=O)N[C@H]1C(=O)N[C@@H](CC(N)=O)C(=O)N[C@H]2C(=O)N[C@H]3C(=O)N[C@H](C(=O)N[C@H](C(=O)O)c4cc(O)cc(O)c4-c4cc3ccc4O)[C@H](O)c3ccc(c(Cl)c3)Oc3cc2cc(c3O[C@@H]2O[C@H](CO)[C@@H](O)[C@H](O)[C@H]2O[C@H]2C[C@](C)(N)[C@H](O)[C@H](C)O2)Oc2ccc(cc2Cl)[C@H]1O		NCTC8325		1 µM
CSc1nc(C)c(Cl)c(O)n1				> 128 µg/mL
Cc1ccc2nc(-c3ccc([N+](=O)[O-])cc3)n(Cc3ccccc3Cl)c2c1	broth dilution	ATCC29213 MSSA		32 µg/mL
CCCS(=O)(=O)Nc1ccc(F)c(C(=O)c2c[nH]c3ncc(-c4ccc(Cl)cc4)cc23)c1F		NCTC8325		> 30 µM
O=C(CCCCCC[P+](c1ccccc1)(c1ccccc1)c1ccccc1)Nc1ccc(O)c(O)c1.[Br-]	broth dilution	ATCC43300 MRSA	18 h	> 32 µg/mL
C=CC(=O)Nc1cccc(Sc2nc(Nc3ccc(N4CCN(C)CC4)cc3)ncc2Cl)c1		NCTC8325		> 30 µM
C/C(=C\c1ccc(O)cc1)C(=O)Nc1ccc(C(=O)N[C@@H](CC(N)=O)C(=O)Nc2ccc(C(=O)Nc3ccc(C(=O)Nc4ccc(C(=O)O)cc4)c(O)c3OC(C)C)cc2)cc1		ATCC29213		0.25 µg/mL
Cc1cccc(C)c1NC(=O)Nc1ccc(Cl)c(C(F)(F)F)c1		NCTC8325	24 h	> 100 µM
CO[C@@H](C(N)=O)[C@H](NC(=O)c1ccc(NC(=O)c2ccc(C#N)cc2)cc1)C(=O)Nc1ccc(C(=O)Nc2ccc(C(=O)Nc3ccc(C(=O)O)cc3)c(O)c2OC(C)C)cc1		ATCC29213		< 0.03 µg/mL
CC1(C)S[C@@H]2[C@H](NC(=O)[C@H](N)c3ccccc3)C(=O)N2[C@H]1C(=O)O	broth dilution	16339		64 µg/mL
CNC(=O)c1ccc(NC(=O)Nc2ccc(Cl)c(C(F)(F)F)c2)cc1		NCTC8325	24 h	30 µM
Cc1ccccc1NCc1ccc(Oc2ccccn2)cc1				1.6 µg/mL
Cc1ccc(C(=O)Nc2cccc(C(F)(F)F)c2)cc1Nc1nc(-c2cccnc2)nc2c1cnn2C		NCTC8325		> 30 µM
O=C(O)CN1C(=O)/C(=C/c2ccc(-c3ccc(N(c4ccccc4)c4ccccc4)cc3)cc2)SC1=S	broth dilution	ATCC25923		3.9 µg/mL
